ChEMBL document CHEMBL3286128 (J Med Chem, 2014)
Active and inactive are the calls of the source. No cut-off for these calls is given here.

What was measured:
[1] = test system: Human immunodeficiency virus 1; assay: Ratio of EC50 for raltegravir-resistant HIV-1 harboring integrase Y143R mutant infected in human HOS cells to EC50 for HIV-1 harboring integrase wild type integrase infected in human HOS cells; type: functional
[2] = molecular target: T1, Human immunodeficiency virus type 1 integrase (Human immunodeficiency virus 1, UniProt Q7ZJM1); assay: Inhibition of strand transfer activity of HIV-1 integrase using [gamma-32P]-labeled DNA as substrate
Method in brief: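 Gel-based assay with radiolabelled oligonucleotide substrate and Mg2+ cofactor, measuring strand transfer by recombinant HIV-1 integrase. IC50 determined.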

[3] = test system: Human immunodeficiency virus 1; assay: Antiviral activity against raltegravir-resistant HIV-1 harboring integrase Y143R mutant infected in human HOS cells pretreated with compound for 3 hrs by single-round HIV-1 infectivity assay; type: functional, organism-based; conditions: Human immunodeficiency virus 1, HOS
[4] = Retention time of the compound by HPLC analysis; type: physicochemical
Method in brief: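 Preparative HPLC run as a linear gradient of solvent B over 30 min, starting at 30% B and ending at 70% or 80% B depending on the compound. Retention time was taken at elution.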

[5] = Selectivity index, ratio of CC50 for human HOS cells to EC50 for HIV-1 harboring wild type integrase infected in human HOS cells; type: toxicity, cell-based; conditions: read-out: Ratio CC50/EC50
Method in brief: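 HOS cells were exposed to compound and viability was read as ATP level by luciferase reporter. SI is CC50 divided by WT-vector EC50.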

[6] = molecular target: T1, Human immunodeficiency virus type 1 integrase
[7] = test system: Human immunodeficiency virus 1; assay: Antiviral activity against HIV-1 harboring wild type integrase infected in human HOS cells pretreated with compound for 3 hrs by single-round HIV-1 infectivity assay; type: functional, organism-based; conditions: Human immunodeficiency virus 1, HOS
HOS = assay: Cytotoxicity against human HOS cells assessed as ATP level by luciferase reporter assay; type: cell-based
Method in brief: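 HOS cells were exposed to compound and viability was read as ATP level by luciferase reporter. […] SI is CC50 divided by WT-vector EC50.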

[8] = test system: Human immunodeficiency virus 1; assay: Antiviral activity against raltegravir-resistant HIV-1 harboring integrase N155H mutant infected in human HOS cells pretreated with compound for 3 hrs by single-round HIV-1 infectivity assay; type: functional, organism-based; conditions: Human immunodeficiency virus 1, HOS
[9] = test system: Human immunodeficiency virus 1; assay: Antiviral activity against HIV-1 harboring wild type integrase infected in human HOS cells pretreated with compound for 3 hrs by single-round HIV-1 infectivity assay in presence of 10% fetal bovine serum; type: functional, organism-based; conditions: Human immunodeficiency virus 1, HOS
Method in brief: (§1)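 VSV-g-pseudotyped single-round HIV-1 luciferase vector (WT or mutant IN) made in 293T cells by calcium phosphate transfection, supernatant harvested at 48 h. HOS cells were seeded the day before, then pretreated with compound, 11 serial dilutions from 10 μM to 0.0005 μM, at 37 °C for 3 h. Virus was added and cells kept 48 h at 37 °C. Luciferase was read and normalised to infectivity without compound.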

[10] = test system: Human immunodeficiency virus 1; assay: Ratio of EC50 for raltegravir-resistant HIV-1 harboring integrase G140S/Q148H double mutant infected in human HOS cells to EC50 for HIV-1 harboring integrase wild type integrase infected in human HOS cells; type: functional
[11] = molecular target: Human immunodeficiency virus type 1 reverse transcriptase (Human immunodeficiency virus 1) (UniProt Q72547); assay: Inhibition of HIV-1 DNA-dependent DNA polymerase activity of reverse transcriptase after 60 mins by agarose gel electrophoresis
[12] = test system: Human immunodeficiency virus 1; assay: Antiviral activity against INSTI-resistant HIV-1 harboring integrase G118R mutant infected in human HOS cells pretreated with compound for 3 hrs by single-round HIV-1 infectivity assay; type: functional, organism-based; conditions: Human immunodeficiency virus 1, HOS; method in brief: as §1
[13] = test system: Human immunodeficiency virus 1; assay: Ratio of EC50 for raltegravir-resistant HIV-1 harboring integrase N155H mutant infected in human HOS cells to EC50 for HIV-1 harboring integrase wild type integrase infected in human HOS cells; type: functional
[14] = test system: Human immunodeficiency virus 1; assay: Ratio of EC50 for INSTI-resistant HIV-1 harboring integrase G118R mutant infected in human HOS cells to EC50 for HIV-1 harboring integrase wild type integrase infected in human HOS cells; type: functional
[15] = test system: Human immunodeficiency virus 1; assay: Antiviral activity against HIV-1 harboring wild type integrase infected in human HOS cells pretreated with compound for 3 hrs by single-round HIV-1 infectivity assay in presence of 5% fetal bovine serum; type: functional, organism-based; conditions: Human immunodeficiency virus 1, HOS; method in brief: as §1
[16] = test system: Human immunodeficiency virus 1; assay: Ratio of EC50 for INSTI-resistant HIV-1 harboring integrase R263K mutant infected in human HOS cells to EC50 for HIV-1 harboring integrase wild type integrase infected in human HOS cells; type: functional
[17] = test system: Human immunodeficiency virus 1; assay: Antiviral activity against HIV-1 harboring wild type integrase infected in human HOS cells pretreated with compound for 3 hrs by single-round HIV-1 infectivity assay in presence of 15% fetal bovine serum; type: functional, organism-based; conditions: Human immunodeficiency virus 1, HOS; method in brief: as §1
[18] = molecular target: Human immunodeficiency virus type 1 reverse transcriptase (Human immunodeficiency virus 1) (UniProt Q72547); assay: Inhibition of HIV-1 reverse transcriptase RNase H activity-mediated -8 cleavage assessed as retention of -17 cleavage at 10 uM by agarose gel electrophoresis
[19] = test system: Human immunodeficiency virus 1; assay: Antiviral activity against raltegravir-resistant HIV-1 harboring integrase G140S/Q148H double mutant infected in human HOS cells pretreated with compound for 3 hrs by single-round HIV-1 infectivity assay; type: functional, organism-based; conditions: Human immunodeficiency virus 1, HOS
[20] = test system: Human immunodeficiency virus 1; assay: Antiviral activity against INSTI-resistant HIV-1 harboring integrase R263K mutant infected in human HOS cells pretreated with compound for 3 hrs by single-round HIV-1 infectivity assay; type: functional, organism-based; conditions: Human immunodeficiency virus 1, HOS; method in brief: as §1

T1 sequence (Q7ZJM1 whole entry): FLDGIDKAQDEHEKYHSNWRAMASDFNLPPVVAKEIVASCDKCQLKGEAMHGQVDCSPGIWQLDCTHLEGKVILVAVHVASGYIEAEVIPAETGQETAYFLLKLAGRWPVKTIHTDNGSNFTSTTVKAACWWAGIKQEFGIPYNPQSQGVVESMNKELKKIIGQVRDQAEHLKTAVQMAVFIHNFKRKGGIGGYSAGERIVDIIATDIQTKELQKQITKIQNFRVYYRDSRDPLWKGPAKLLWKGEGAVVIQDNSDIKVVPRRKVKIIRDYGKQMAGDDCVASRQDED

SMILES	Ratio EC50 [1]	IC50 [2] [µM]	EC50 [3] [µM]	Retention_time [4] [min]	selectivity ratio [5]	IC50 [6] [µM]	EC50 [7] [µM]	CC50 (HOS) [µM]	EC50 [8] [µM]	EC50 [19] [µM]	also measured
CCOC(=O)[C@@H]1CCCN1c1c(C(=O)NCc2ccc(F)cc2F)c(=O)n(O)c2ncccc12	3	0.31	1.66	12.5	31	86	0.59	18			
NCCNc1c(C(=O)NCc2ccc(F)cc2F)c(=O)n(O)c2ncccc12		0.039		25.9		4.5	0.035	9.6			
CNc1c(C(=O)NCc2ccc(F)cc2F)c(=O)n(O)c2ncccc12		0.027		26.4		3.7	0.0031	> 250			
COC(=O)[C@H](Nc1c(C(=O)NCc2ccc(F)cc2F)c(=O)n(O)c2ncccc12)c1ccccc1				26.3			0.0074		0.022		
O=C(NCc1ccc(F)cc1F)c1c(NCCc2ccccc2)c2cccnc2n(O)c1=O		0.05		22		8	0.014	> 250			
COC(=O)[C@H](C)Nc1c(C(=O)NCc2ccc(F)cc2F)c(=O)n(O)c2ncccc12				26.4			0.0042				
CC(=O)OCCNc1c(C(=O)NCc2ccc(F)cc2F)c(=O)n(O)c2ncccc12	1	0.027	0.0048	23.6	> 55600	5.3	0.0045	> 250	0.0031	0.035	EC50 [9]: 0.0045 µM; Ratio EC50 [10]: 8; inhibition [11]: Active; EC50 [12]: 0.044 µM; Ratio EC50 [13]: 0.69; Ratio EC50 [14]: 10; EC50 [15]: 0.0045 µM; Ratio EC50 [16]: 4; EC50 [17]: 0.0045 µM; inhibition [18]: Active; EC50 [20]: 0.016 µM
CN(C)c1c(C(=O)NCc2ccc(F)cc2F)c(=O)n(O)c2ncccc12	1	0.087	0.273	21.6	49	21	0.268	13	2.3	6.8	Ratio EC50 [10]: 25; Ratio EC50 [13]: 9
CC(C)Nc1c(C(=O)NCc2ccc(F)cc2F)c(=O)n(O)c2ncccc12		0.016		17		1.8	0.0072	> 250			
N#Cc1ccc(-c2ccc(Nc3c(C(=O)NCc4ccc(F)cc4F)c(=O)n(O)c4ncccc34)cc2)cc1	3	0.13		22.3	> 2030	70	0.123	> 250			
O=C(NCc1ccc(F)cc1F)c1c(Nc2ccc3c(c2)Cc2ccccc2-3)c2cccnc2n(O)c1=O	3	0.84		21.3	> 1460	46	0.171	> 250			
C[C@@H]1CCO[C@H]2Cn3cc(C(=O)NCc4ccc(F)cc4F)c(=O)c(O)c3C(=O)N12 [DOLUTEGRAVIR]			0.0043				0.0016		0.0036	0.0058	EC50 [12]: 0.013 µM; EC50 [20]: 0.011 µM
O=C(NCc1ccc(F)cc1F)c1c(Nc2ccc(-c3ccccc3)cc2)c2cccnc2n(O)c1=O	1	0.34		22.8	> 672	52	0.372	> 250			
O=C(NCc1ccc(F)cc1F)c1c(N2CCOCC2)c2cccnc2n(O)c1=O	1.5	0.079	1.8	20.5	7	77	1.2	8.4	3.73	6.92	Ratio EC50 [10]: 6; Ratio EC50 [13]: 3
O=C(NCc1ccc(F)cc1F)c1c(NCCCCc2ccccc2)c2cccnc2n(O)c1=O	0.8	0.28	0.04	26.7	2040	12	0.05	102	0.116	0.243	Ratio EC50 [10]: 5; Ratio EC50 [13]: 2
COC(=O)[C@@H](CO)Nc1c(C(=O)NCc2ccc(F)cc2F)c(=O)n(O)c2ncccc12		0.013		20.5		4.4	0.0142				
Nc1c(C(=O)NCc2ccc(F)cc2F)c(=O)n(O)c2ncccc12				19.5			0.0011	> 250			EC50 [9]: 0.0011 µM; inhibition [11]: Active; EC50 [12]: 0.016 µM; EC50 [15]: 0.0011 µM; EC50 [17]: 0.0011 µM; inhibition [18]: Active; EC50 [20]: 0.0064 µM
COC(=O)[C@@H](C)Nc1c(C(=O)NCc2ccc(F)cc2F)c(=O)n(O)c2ncccc12			0.0081	26.4			0.0113	> 250		0.089	
O=C(NCc1ccc(F)cc1F)c1c(NCCO)c2cccnc2n(O)c1=O	0.88	0.01	0.0046	21.6	4620	0.55	0.0052	24	0.025	0.043	Ratio EC50 [10]: 8; EC50 [12]: 0.027 µM; Ratio EC50 [13]: 5; Ratio EC50 [14]: 5; Ratio EC50 [16]: 5; EC50 [20]: 0.026 µM
O=C(NCc1ccc(F)cc1F)c1c(NC2CCCCCC2)c2cccnc2n(O)c1=O	0.55	0.46	0.0066	25.8	5670	13	0.012	68	0.014	0.035	Ratio EC50 [10]: 3; Ratio EC50 [13]: 1
COC(=O)[C@@H](Nc1c(C(=O)NCc2ccc(F)cc2F)c(=O)n(O)c2ncccc12)c1ccccc1				22.6				> 250			
Nc1ccc(-c2ccc(Nc3c(C(=O)NCc4ccc(F)cc4F)c(=O)n(O)c4ncccc34)cc2)cc1	16	0.13		15.6	> 39700	80	0.0063	> 250			
O=C(NCc1ccc(F)cc1F)c1c(Nc2ccccc2)c2cccnc2n(O)c1=O		0.018		20.2		6.9	0.014	> 250			
COC(=O)[C@H](CO)Nc1c(C(=O)NCc2ccc(F)cc2F)c(=O)n(O)c2ncccc12		0.0084		15.9		5.8	0.0097	> 250			
CCCCCNc1c(C(=O)NCc2ccc(F)cc2F)c(=O)n(O)c2ncccc12		0.024		23.7		8.2	0.0074	94			
